Experimental data as given in paper PMC3858399 (Journal of medicinal chemistry, 2013).
“Also recorded” adds a separate entry of the source. Where two headings read alike, the source gives them in different places.

Assays:
[1] = tested on: mice with chronic constriction injury (CCI) of the sciatic nerve; details: cited from earlier work; for Reversal of neuropathic pain following CCI in mice: via an A3AR-mediated mechanism
[2] = tested on: A3AR−/− mice with CCI of the sciatic nerve; assay: CCI model of neuropathic pain in A3AR knockout mice; type: in vivo, mouse; details: i.p. 3 µmol/kg, male A3AR knock-out mice
[3] = tested on: mice with chronic constriction injury (CCI) of the sciatic nerve; assay: CCI model of neuropathic pain; type: in vivo, mouse; details: for Effect on Paw Withdrawal Thresholds (PWT) in contralateral paws: data not shown; for Time of maximal effect on mechano-allodynia: i.p. 3 µmol/kg on D7 after CCI; for Reversal of mechano-allodynia after CCI: i.p. 3 µmol/kg on day 7 (D7) after CCI, mouse
Outline: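 Male CD-1 mice (25–30 g), housed 4–5 per cage with a 12 h light/dark cycle. CCI of the left sciatic nerve (Bennett model) under isoflurane (3% induction, 2% maintenance in 100% O2); wound closed with a muscle suture and skin clip. Test compound or vehicle (5% DMSO in saline) given i.p. at 3 µmol/kg on D7, at peak mechano-allodynia. Experimenters blinded; mean ± SEM.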

[4] = biological target: T1, mA3AR (Mus musculus, UniProt Q61618); assay: Radioligand binding at mA3AR
T1 sequence (Q61618 1-319): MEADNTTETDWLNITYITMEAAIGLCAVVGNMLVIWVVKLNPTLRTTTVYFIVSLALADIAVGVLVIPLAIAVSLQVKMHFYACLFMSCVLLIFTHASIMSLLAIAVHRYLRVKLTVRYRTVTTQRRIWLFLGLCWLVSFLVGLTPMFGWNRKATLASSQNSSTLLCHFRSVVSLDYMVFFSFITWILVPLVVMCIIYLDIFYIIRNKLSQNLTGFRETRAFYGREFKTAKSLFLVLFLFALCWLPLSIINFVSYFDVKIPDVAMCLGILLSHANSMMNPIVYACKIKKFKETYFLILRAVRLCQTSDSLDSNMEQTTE

[5] = biological target: T2, mA1AR (Mus musculus, UniProt Q60612); type: cell-based; details: tested up to 10 µM
T2 sequence (Q60612 1-326): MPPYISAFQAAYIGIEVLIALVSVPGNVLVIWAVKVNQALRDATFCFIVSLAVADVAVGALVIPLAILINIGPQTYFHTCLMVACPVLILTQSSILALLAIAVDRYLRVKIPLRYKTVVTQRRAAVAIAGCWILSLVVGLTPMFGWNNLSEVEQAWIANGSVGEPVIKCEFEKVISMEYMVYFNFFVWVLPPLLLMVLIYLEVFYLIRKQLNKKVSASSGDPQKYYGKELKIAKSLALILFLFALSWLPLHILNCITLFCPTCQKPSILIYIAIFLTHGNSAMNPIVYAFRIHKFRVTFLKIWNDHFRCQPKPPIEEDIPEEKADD

[6] = biological target: T3, hA3AR (Homo sapiens, UniProt P0DMS8); assay: Radioligand binding at hA3AR
T3 sequence (P0DMS8 1-318): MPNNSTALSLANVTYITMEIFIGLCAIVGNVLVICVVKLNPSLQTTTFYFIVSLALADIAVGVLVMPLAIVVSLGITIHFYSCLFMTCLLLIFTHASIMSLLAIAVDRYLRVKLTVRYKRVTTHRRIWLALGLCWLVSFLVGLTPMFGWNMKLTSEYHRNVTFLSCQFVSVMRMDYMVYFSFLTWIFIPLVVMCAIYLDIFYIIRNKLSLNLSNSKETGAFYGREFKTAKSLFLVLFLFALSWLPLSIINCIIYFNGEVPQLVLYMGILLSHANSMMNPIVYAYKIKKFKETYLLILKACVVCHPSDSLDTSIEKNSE

SMILES	Effect on Paw Withdrawal Thresholds (PWT) in contralateral paws [1]	Reversal of neuropathic pain following CCI in mice [1]	Anti-allodynic effect in A3AR−/− mice [2]	Effect on Paw Withdrawal Thresholds (PWT) in contralateral paws [3]	Time of maximal effect on mechano-allodynia [3] [h]	Reversal of mechano-allodynia after CCI [3]	other results
CNC(=O)[C@H]1O[C@@H](n2cnc3c(NCc4cccc(I)c4)ncnc32)[C@H](O)[C@@H]1O [1a, N^6-(3-iodobenzyl)adenosine-5'-N-methyluronamide]	lacked effect	reverse the development of neuropathic pain	–	–	–	–	–
CNC(=O)[C@H]1O[C@@H](n2cnc3c(NCc4cccc(I)c4)nc(Cl)nc32)[C@H](O)[C@@H]1O [1b, 2-Chloro-N^6-(3-iodobenzyl)adenosine-5'-N-methyluronamide]	lacked effect	reverse the development of neuropathic pain	–	–	–	–	–
CNC(=O)[C@@]12C[C@@H]1[C@@H](n1cnc3c(NCc4cccc(Cl)c4)nc(C#Cc4ccc(S(=O)(=O)O)cc4)nc31)[C@H](O)[C@@H]2O [Compound 6, 4-((6-(3-Chlorobenzylamino)-9-((1S,2R,3S,4R,5S)-3,4-dihydroxy-5-(methylcarbamoyl)bicyclo[3.1.0]hexan-2-yl)-9H-purin-2-yl)ethynyl)benzenesulfonic acid]	–	–	significantly but not completely abrogated; also recorded: retained the ability to produce a small protective effect	lacked effect	≤ 1	reversed mechano-allodynia	–
CNC(=O)[C@@]12C[C@@H]1[C@@H](n1cnc3c(NCc4cccc(Cl)c4)nc(C#Cc4cccc(S(=O)(=O)O)c4)nc31)[C@H](O)[C@@H]2O [Compound 7, 3-((6-(3-Chlorobenzylamino)-9-((1S,2R,3S,4R,5S)-3,4-dihydroxy-5-(methylcarbamoyl)bicyclo[3.1.0]hexan-2-yl)-9H-purin-2-yl)ethynyl)benzenesulfonic acid]	–	–	completely lost; also recorded: completely eliminated	lacked effect	≤ 1	reversed mechano-allodynia	A3AR selectivity in comparison to the A1AR and A2AAR [4]: > 1000 fold; Functional activity at the mA1AR [5]: completely inactive up to 10 µM; A3AR selectivity in comparison to the A1AR and A2AAR [6]: > 10,000 fold
CCCOC(=O)c1c(-c2ccccc2)nc(CC)c(C(=O)SCC)c1CCC [compound 45, 5-propyl-2-ethyl-4-propyl-3-(ethylsulfanylcarbonyl)-6-phenylpyridine-5-carboxylate, reference compound]	–	–	–	–	–	–	Blocking of the anti-allodynic effects of A3AR agonist 1a ([1]; antagonist administered systemically, identical CCI model): completely effective; Effect of antagonist on the anti-allodynic actions of systemic agonist 7 ([3]; 45 intrathecal 3 nmol, 7 at 3 µmol/kg): had no effect; also recorded: did not block the effects of systemic 7
